This note sets out measurements from ChEMBL document CHEMBL4480434, “Anacolosins A-F and Corymbulosins X and Y, Clerodane Diterpenes from Anacolosa clarkii Exhibiting Cytotoxicity toward Pediatric Cancer Cell Lines” (2019).

What all share (assay type): functional
Experiment [1] has as its system A673. Briefly: Antiproliferative activity against human A673 cells assessed as growth inhibition after 48 hrs by sulforhodamine B assay. To be noted: A673, 48 h. In short, it runs like this:
(§1)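 A-673, SJCRH30 and Hep293TT cells in RPMI-1640 with 5% FBS and 0.5% gentamycin at 37 °C, 5% CO2, seeded at 4000–6000 cells/well and adhered overnight. DMSO solutions added to triplicate wells (0.5% v/v DMSO final) for 48 h. Medium removed, cells fixed with 10% TCA, SRB absorbance compared with vehicle and time-0 plates. TGI from nonlinear regression; n = 3, mean ± SEM.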
In general terms: Sulforhodamine B stains cellular protein and so reports cell mass.

Experiment [2] is described as follows: Antiproliferative activity against human SJCRH30 cells assessed as growth inhibition after 48 hrs by sulforhodamine B assay. In short, it runs like this:
as §1

A short description of experiment [3]: Antiproliferative activity against human D283 cells assessed as growth inhibition after 48 hrs by sulforhodamine B assay. To be noted: D283, 48 h. In outline:
(§2)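 D283 medulloblastoma cells grown in IMEM with 5% FBS and 0.3% gentamycin at 37 °C, 5% CO2, plated at 4000–6000 cells/well overnight. Compound in DMSO (0.5% v/v final), triplicate wells, 48 h. Because cells adhere poorly, 20% TCA added directly to the medium for fixation. SRB absorbance referenced to vehicle and time-0 plates; TGI by nonlinear regression, n = 3, mean ± SEM.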

The test system of experiment [4] is Hep293TT. Briefly: Antiproliferative activity against human Hep293TT cells assessed as growth inhibition after 48 hrs by sulforhodamine B assay. In outline:
as §1

Experiment [5] relates to A673. Nature of the experiment: Antiproliferative activity against human A673 cells assessed as growth inhibition after 48 hrs by sulforhodamine B assay relative to control. As to conditions: A673, 48 h. In outline:
as §1

Experiment [6] in a line: Antiproliferative activity against human SJCRH30 cells assessed as growth inhibition after 48 hrs by sulforhodamine B assay relative to control. In outline:
as §1

A short description of experiment [7]: Antiproliferative activity against human D283 cells assessed as growth inhibition after 48 hrs by sulforhodamine B assay relative to control. To be noted: D283, 48 h. In outline: as §2
Experiment [8] has as its system Hep293TT. Briefly: Antiproliferative activity against human Hep293TT cells assessed as growth inhibition after 48 hrs by sulforhodamine B assay relative to control. In short, it runs like this:
as §1

By TGI is commonly meant the concentration at which net growth stops.

The structures appear in SMILES notation.

Take `C=CC(=C)CCC1(C)C(C)CC(=O)C23C(=C[C@H](OC(=O)CC(C)C)CC12)[C@@H](OC(C)=O)O[C@H]3OC(C)=O` (some centres undefined): the TGI was found to be 1100 nM in experiment [1], 670 nM in experiment [2], 660 nM in experiment [3] and 1000 nM in experiment [4]. The Emax in experiment [5], in experiment [6], in experiment [7] and in experiment [8] was 100% in each case.

Regarding `C=CC(=C)CCC1(C)C(C)CC(=O)C23C(=C[C@H](OC(=O)CCC)CC12)[C@@H](OC(C)=O)O[C@H]3OC(C)=O` (some centres undefined), the TGI in experiment [1] is 1000 nM; in experiment [2] it was 500 nM; in experiment [3], 600 nM; in experiment [4], 900 nM. Besides, the Emax in experiment [5], in experiment [6], in experiment [7] and in experiment [8] was 100% each time.

`C=CC(=C)CCC1(C)C(C)CC(=O)C23C(=C[C@H](OC(=O)C(C)C)CC12)[C@@H](OC(C)=O)O[C@H]3OC(C)=O` (some centres undefined): the TGI in experiment [1] was determined as 4100 nM; in experiment [2], 2300 nM; in experiment [3], 2300 nM; in experiment [4], 3200 nM. For the same molecule, the Emax in experiment [5], in experiment [6], in experiment [7] and in experiment [8] was 100% throughout.

On to `C=CC(=C)CCC1(C)C(C)CC(=O)C23C(=C[C@H](OC(=O)[C@@H](C)CC)CC12)[C@@H](OC(C)=O)O[C@H]3OC(C)=O` (some centres undefined), for which the concentration for total growth inhibition (TGI) in experiment [1] is 1200 nM; in experiment [2] it was 730 nM; in experiment [3], 660 nM; in experiment [4], 800 nM. For the same molecule, the Emax in experiment [5], in experiment [6], in experiment [7] and in experiment [8] was 100% throughout.

On to `C=CC(=C)CCC1(C)C(C)CC(O)C23C(=C[C@H](OC(=O)CC)CC12)[C@@H](OC(C)=O)O[C@H]3OC(C)=O` (some centres undefined), for which the TGI in experiment [1] is 900 nM; in experiment [2], 360 nM; in experiment [3], 500 nM; in experiment [4], 300 nM. Moreover, the Emax in experiment [5], in experiment [6], in experiment [7] and in experiment [8] was 100% each time.

Consider `C=CC(=C)CCC1(C)C(C)CC(=O)C23C(=C[C@H](OC(=O)CC)CC12)[C@@H](OC(C)=O)O[C@H]3OC(C)=O` (some centres undefined), for which the TGI worked out at 1100 nM in experiment [1], 520 nM in experiment [2], 700 nM in experiment [3] and 1000 nM in experiment [4]. For the same molecule, the Emax in experiment [5], in experiment [6], in experiment [7] and in experiment [8] was 100% in each case.

Turning to `C=CC(=C)CCC1(C)C(C)CC(O)C23C(=C[C@H](OC(=O)CC(C)C)CC12)[C@@H](OC(C)=O)O[C@H]3OC(C)=O` (some centres undefined), the TGI in experiment [1] was found to be 700 nM; in experiment [2] it was 340 nM; in experiment [3], 360 nM; in experiment [4], 220 nM. Besides, the Emax in experiment [5], in experiment [6], in experiment [7] and in experiment [8] was 100% each time.

As for `C=CC(=C)CCC1(C)C(C)CC(O)C23C(=C[C@H](OC(=O)/C(C)=C\C)CC12)[C@@H](OC(C)=O)O[C@H]3OC(C)=O` (some centres undefined), the total growth inhibition concentration (TGI) in experiment [1] turned out to be 1000 nM; in experiment [2], 440 nM; in experiment [3] it was 700 nM; in experiment [4], 280 nM. Also, the Emax in experiment [5], in experiment [6], in experiment [7] and in experiment [8] was 100% throughout.

Take `C=CC(=C)CCC1(C)C(C)CC(O)C23C(=C[C@H](OC(=O)[C@@H](C)CC)CC12)[C@@H](OC(C)=O)O[C@H]3OC(C)=O` (some centres undefined): the TGI was determined as 1700 nM in experiment [1], 800 nM in experiment [2], 1100 nM in experiment [3] and 600 nM in experiment [4]. Also, the Emax in experiment [5], in experiment [6], in experiment [7] and in experiment [8] was 100% each time.

`C=CC(=C)CCC1(C)C(C)CC(=O)C23C(=C[C@H](OC(=O)/C(C)=C\C)CC12)[C@@H](OC(C)=O)O[C@H]3OC(C)=O` (some centres undefined): the TGI in experiment [1] came out at 3100 nM; in experiment [2], 1900 nM; in experiment [3] it was 2000 nM; in experiment [4], 1800 nM. The Emax in experiment [5], in experiment [6], in experiment [7] and in experiment [8] was 100% each time.

Turning to `CCC1=C[C@@H]2CN(C1)Cc1c([nH]c3ccccc13)[C@@](C(=O)OC)(c1cc3c(cc1OC)N(C)[C@H]1[C@@](O)(C(=O)OC)[C@H](OC(C)=O)[C@]4(CC)C=CCN5CC[C@]31[C@@H]54)C2` [VINORELBINE], the TGI in experiment [1] was determined as 6 nM; in experiment [2] it was 6 nM; in experiment [3], 80 nM; in experiment [4], 80 nM.
